Test results taken from ChEMBL document CHEMBL1131127, “Syntheses of trans-5-oxo-hexahydro-pyrrolo[3,2-b]pyrroles and trans-5-oxo-hexahydro-furo[3,2-b]pyrroles (pyrrolidine trans-lactams and trans-lactones): new pharmacophores for elastase inhibition” (J Med Chem, 1998).
pIC50: −log10 of the molar value.

How the values were obtained:
Chymotrypsinogen A [1] = biological target: T1, Chymotrypsinogen A (Bos taurus, UniProt P00766); experiment: The compound was tested for inhibition of Chymotrypsinogen with a pre-incubation time of 15 min
Neutrophil elastase [2] = biological target: T2, Neutrophil elastase (Homo sapiens, UniProt P08246); experiment: The compound was tested for inhibition of human neutrophil elastase enzyme with a pre-incubation time of 0 min.
T2 sequence (P08246 whole entry): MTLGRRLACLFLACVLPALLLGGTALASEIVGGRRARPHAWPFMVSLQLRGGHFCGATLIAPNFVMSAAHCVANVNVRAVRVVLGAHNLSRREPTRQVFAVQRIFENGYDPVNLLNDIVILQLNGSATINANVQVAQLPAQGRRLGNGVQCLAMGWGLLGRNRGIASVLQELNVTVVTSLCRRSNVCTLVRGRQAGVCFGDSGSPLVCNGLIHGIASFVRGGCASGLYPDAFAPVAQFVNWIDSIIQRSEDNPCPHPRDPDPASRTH
Summary of the method: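 HNE IC50: compound preincubated at 30 °C with substrate MeO-Succ-Ala-Ala-Pro-Val-p-nitroanilide, reaction started by adding HNE (0 min enzyme preincubation); p-nitroanilide release followed spectrophotometrically. Errors as standard deviations.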

Neutrophil elastase [3] = biological target: T2, Neutrophil elastase; experiment: The compound was tested for inhibition of human neutrophil elastase enzyme with a pre-incubation time of 40 min.
Summary of the method: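 Compound preincubated with HNE for 40 min, then reaction started with MeO-Succ-Ala-Ala-Pro-Val-p-nitroanilide; p-nitroanilide release monitored spectrophotometrically to give IC50. Errors quoted as standard deviations.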

Prothrombin [4] = biological target: T3, Prothrombin (Homo sapiens, UniProt P00734); experiment: The compound was tested for inhibition of thrombin with a pre-incubation time of 15 min.
Chymotrypsinogen A [5] = biological target: T1, Chymotrypsinogen A; experiment: The compound was tested for inhibition of Chymotrypsinogen with a pre-incubation time of 15 min.
Prothrombin [6] = biological target: T3, Prothrombin; experiment: The compound was tested for inhibition of thrombin with a pre-incubation time of 15 min
Prothrombin [7] = biological target: T3, Prothrombin; experiment: The compound was tested for inhibition of thrombin with a preincubation time of 15 min
Cathepsin G = biological target: T4, Cathepsin G (Homo sapiens, UniProt P08311); experiment: The compound was tested for inhibition of cathepsin G with a pre-incubation time of 15 min
T4 sequence (P08311 whole entry): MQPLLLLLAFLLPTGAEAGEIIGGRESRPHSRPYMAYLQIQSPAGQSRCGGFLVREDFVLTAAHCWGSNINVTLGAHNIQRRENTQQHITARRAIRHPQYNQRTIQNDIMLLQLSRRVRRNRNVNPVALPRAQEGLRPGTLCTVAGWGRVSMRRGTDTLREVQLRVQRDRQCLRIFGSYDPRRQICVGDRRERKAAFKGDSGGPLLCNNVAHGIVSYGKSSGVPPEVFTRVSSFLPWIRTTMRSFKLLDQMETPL

Neutrophil elastase [8] = biological target: T2, Neutrophil elastase; experiment: The compound was tested for inhibition of human neutrophil elastase enzyme with a pre-incubation time of 15 min.
Summary of the method: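 IC50 against HNE determined after a 15-min preincubation of compound with enzyme; substrate MeO-Succ-Ala-Ala-Pro-Val-p-nitroanilide, p-nitroanilide release read spectrophotometrically.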

With `C=CC[C@H]1C(=O)N(S(=O)(=O)c2cccc3ccccc23)[C@H]2CCN(C(=O)OCc3ccccc3)C12` (stereo partly drawn) the pIC50 (Chymotrypsinogen A [1]) was 4.94, the pIC50 (Neutrophil elastase [2]) was less than 4.00 and the pIC50 (Neutrophil elastase [3]) was 7.06. The pIC50 (Prothrombin [4]) was less than 4.00.

With `C=CC[C@H]1C(=O)N(S(C)(=O)=O)[C@H]2CCN(C(=O)OCc3ccccc3)[C@H]12` the pIC50 (Chymotrypsinogen A [1]) was 4.39, the pIC50 (Neutrophil elastase [2]) was 6.43 and the pIC50 (Neutrophil elastase [3]) was 7.25. For the same compound, the pIC50 (Prothrombin [4]) was 4.27.

`C=CC[C@H]1C(=O)N[C@H]2CCN(C(=O)OCc3ccccc3)[C@@H]21` was tested, and the pIC50 (Chymotrypsinogen A [5]) was less than 4.00, the pIC50 (Neutrophil elastase [2]) was less than 3.30 and the pIC50 (Neutrophil elastase [3]) was less than 3.30. For the same compound, the pIC50 (Prothrombin [4]) was less than 4.00.

`C=CC[C@@H]1C(=O)O[C@H]2CCN(C(=O)OCc3ccccc3)C21` (stereo partly drawn) showed a pIC50 (Chymotrypsinogen A [1]) of 5.31, a pIC50 (Neutrophil elastase [2]) of 4.89 and a pIC50 (Neutrophil elastase [3]) of 7.13. The pIC50 (Prothrombin [6]) was 4.35.

Work on `CCC[C@@H](NC(=O)N1C(=O)C(CC)(CC)[C@@H]1Oc1ccc(C(=O)N2CCN(C)CC2)cc1)c1ccc2c(c1)OCO2` yielded a pIC50 (Chymotrypsinogen A [1]) of 6.01, a pIC50 (Neutrophil elastase [2]) of 7.64 and a pIC50 (Neutrophil elastase [3]) of 7.44. For the same compound, the pIC50 (Prothrombin [7]) was 4.10.

For `C=CC[C@H]1C(=O)O[C@H]2CCN(C(=O)OCC)C21` (stereo partly drawn), the pIC50 (Cathepsin G) was 5.44, the pIC50 (Chymotrypsinogen A [1]) was 5.40 and the pIC50 (Neutrophil elastase [8]) was 7.16. It also gave a pIC50 (Prothrombin [4]) of less than 3.70.

`C=CC[C@H]1C(=O)O[C@H]2CCN(C(=O)OCc3ccccc3)C21` (stereo partly drawn) gave a pIC50 (Chymotrypsinogen A [1]) of 4.80, a pIC50 (Neutrophil elastase [2]) of 6.47 and a pIC50 (Neutrophil elastase [3]) of 7.33. The pIC50 (Prothrombin [6]) was 4.31.
